≈ marks a conversion by molar mass, not a printed value.
Experiments:
[1] = system: Escherichia coli; assay: Minimum inhibitory concentration against Escherichia coli strain SM101; format: functional
[2] = system: Escherichia coli; assay: Minimum inhibitory concentration against Escherichia coli strain tolC; format: functional
[3] = system: Enterococcus faecalis; assay: Tested for minimal growth inhibitory concentration against […] ATCC 29212; format: functional
[4] = biological target: T1, Aspartyl/glutamyl-tRNA(Asn/Gln) amidotransferase subunit A (Streptococcus pyogenes serotype M1, UniProt Q99YC0); assay: In vitro inhibitory concentration against Glutaminase activity of bacterial Glu-tRNA-Gln […] (Glu-AdT)
T1 sequence (Q99YC0 whole entry, looked up): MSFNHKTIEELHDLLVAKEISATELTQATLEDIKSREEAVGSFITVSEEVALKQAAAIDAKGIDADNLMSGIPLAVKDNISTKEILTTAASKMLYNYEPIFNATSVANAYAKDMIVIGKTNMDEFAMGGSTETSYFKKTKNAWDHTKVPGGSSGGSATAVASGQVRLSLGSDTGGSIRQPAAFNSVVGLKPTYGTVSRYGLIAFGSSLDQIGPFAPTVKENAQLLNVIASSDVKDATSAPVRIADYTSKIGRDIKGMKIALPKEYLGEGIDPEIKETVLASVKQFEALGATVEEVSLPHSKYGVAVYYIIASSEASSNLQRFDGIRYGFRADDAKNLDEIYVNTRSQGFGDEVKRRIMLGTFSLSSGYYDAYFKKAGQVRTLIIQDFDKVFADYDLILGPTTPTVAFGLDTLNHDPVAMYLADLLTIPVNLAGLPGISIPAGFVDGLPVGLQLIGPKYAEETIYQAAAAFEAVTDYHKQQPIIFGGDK
Procedure, shortened: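 S. pyogenes Glu-AdT, glutaminase-only reaction with no ATP or tRNA. Gln at 2×Km. Inhibitor titrated over […]. Enzyme pre-incubated 15 min with inhibitor, then started with Gln. Reaction buffer was 50 mM HEPES, 25 mM MgCl₂, 15 mM KCl, 1% DMSO, pH 7. IC50 determined in duplicate.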

[5] = system: Helicobacter pylori; assay: Tested for minimal growth inhibitory concentration against Helicobacter pylori ATCC 43629; format: functional
Procedure, shortened: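 Broth dilution in Brain–Heart Infusion broth with 0.25% yeast extract and 10% horse serum. Inoculum was 6×10⁵ CFU per well, incubated 72 h at 37 °C under 10% CO₂. Highest concentration tested was 64. NCCLS-recommended control antibiotics tracked strain performance.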

[6] = system: Staphylococcus aureus; assay: Tested for minimal growth inhibitory concentration against Staphylococcus aureus ATCC 29213; format: functional
[7] = system: Streptococcus pyogenes; assay: Tested for minimal growth inhibitory concentration against Streptococcus pyogenes ATCC 13709; format: functional
[8] = Tested for mammalian cellular toxicity expressed as IC50; format: functional
[9] = biological target: T1, Aspartyl/glutamyl-tRNA(Asn/Gln) amidotransferase subunit A; assay: In vitro inhibitory concentration against transferase activity of bacterial Glu-tRNA-Gln […] (Glu-AdT)
Procedure, shortened: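 S. pyogenes Glu-AdT, Gln-dependent transferase reaction. Substrates were Glu-tRNAGln at >10×Km, ATP at 2×Km and Gln at 0.5×Km. Inhibitor titrated over […]. Enzyme pre-incubated 15 min with inhibitor, Glu-tRNAGln and ATP, then started with Gln. Buffer was 50 mM HEPES, 25 mM MgCl₂, 15 mM KCl, 1% DMSO, pH 7. IC50 determined in duplicate.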

[10] = system: Staphylococcus epidermidis; assay: Tested for minimal growth inhibitory concentration against Staphylococcus epidermidis ATCC 12228; format: functional
[11] = system: Staphylococcus epidermidis; assay: Tested for minimal growth inhibitory concentration against Staphylococcus epidermidis ATCC 51625; format: functional
[12] = system: Staphylococcus aureus; assay: Tested for minimal growth inhibitory concentration against Staphylococcus aureus ATCC 25923; format: functional
[13] = system: Staphylococcus aureus; assay: Tested for minimal growth inhibitory concentration against Staphylococcus aureus ATCC 4330; format: functional
[14] = system: Staphylococcus carnosus; assay: Tested for minimal growth inhibitory concentration against Staphylococcus carnosus ATCC 51365; format: functional
[15] = system: Streptococcus pneumoniae; assay: Tested for minimal growth inhibitory concentration against Streptococcus pneumoniae ATCC 49619; format: functional

| Structure (SMILES) | MIC [1] [µg/mL] | MIC [2] [µg/mL] | MIC [3] [µg/mL] | IC50 [4] [µM] | MIC [5] [µg/mL] | MIC [6] [µg/mL] | MIC [7] [µg/mL] | IC50 [8] [µM] | IC50 [9] [µM] | MIC [10] [µg/mL] | MIC [11] [µg/mL] | MIC [12] [µg/mL] | MIC [13] [µg/mL] | MIC [14] [µg/mL] | MIC [15] [µg/mL] |
| --- | --- | --- | --- | --- | --- | --- | --- | --- | --- | --- | --- | --- | --- | --- | --- |
| CC(C)(C)OC(=O)[C@@H](N)CCB1O[C@@]2(C)CCC3C[C@@]2(O1)C3(C)C | 8 (≈ 23.7 µM) | 8 (≈ 23.7 µM) | > 64 | > 80 | > 64 | > 64 | > 64 | > 100 |  |  |  |  |  |  |  |
| COC(=O)[C@H](CCB1O[C@@]2(C)CCC3C[C@@]2(O1)C3(C)C)NC(=O)OCc1ccccc1 | > 64 | > 64 | > 64 | > 80 | 32 (≈ 74.5 µM) | > 64 | 64 (≈ 149 µM) | > 100 | > 20 |  |  |  |  |  |  |
| COC(=O)[C@@H](N)CCB(O)O | > 64 | > 64 | 3 (≈ 18.6 µM) | 1.3 | 32 (≈ 199 µM) | > 64 | 6 (≈ 37.3 µM) | > 100 | 0.05 | > 64 | > 64 | > 64 | > 64 | > 64 | 2 (≈ 12.4 µM) |
| CN[C@@H](CCB1O[C@@]2(C)CCC3C[C@@]2(O1)C3(C)C)C(=O)O |  |  |  |  |  |  |  |  | 1.1 |  |  |  |  |  |  |
| CC1(C)C2CC[C@]3(C)OB(CCC[C@H](N)C(=O)O)O[C@]13C2 |  |  |  | > 80 |  |  |  |  | > 20 |  |  |  |  |  |  |
| CC1(C)C2CC[C@]3(C)OB(CCC(N)CC(=O)O)O[C@]13C2 (some centres undefined) |  |  |  |  |  |  |  |  | 6.5 |  |  |  |  |  |  |
| N[C@@H](CCB(O)O)C(=O)O | > 64 | > 64 | 8 (≈ 54.4 µM) | 1.6 | 32 (≈ 218 µM) | > 64 | 8 (≈ 54.4 µM) | > 100 | 0.1 | > 64 | > 64 | > 64 | > 64 | > 64 | 3 (≈ 20.4 µM) |
| CC(C)(C)OC(=O)NCCCB1O[C@@]2(C)CCC3C[C@@]2(O1)C3(C)C | 8 (≈ 23.7 µM) | 8 (≈ 23.7 µM) | > 64 | > 80 | > 64 | > 64 | > 64 |  | > 20 |  |  |  |  |  |  |
| CC1(C)C2CC[C@]3(C)OB(CC[C@H](NC(=O)CN)C(=O)O)O[C@]13C2 | > 64 | > 64 | 8 (≈ 23.7 µM) | > 80 |  | > 64 | > 64 |  | > 20 |  |  |  |  |  | > 64 |
| CC1(C)C2CC[C@]3(C)OB(CCCN)O[C@]13C2 | > 64 | > 64 | > 64 | > 80 | > 64 | > 64 |  | > 100 | > 20 |  |  |  |  |  |  |
| COC(=O)[C@H](CCCB1O[C@@]2(C)CCC3C[C@@]2(O1)C3(C)C)NC(=O)OCc1ccccc1 |  |  |  | > 80 |  |  |  |  | > 20 |  |  |  |  |  |  |
| COC(=O)[C@@H](N)CCCB1O[C@@]2(C)CCC3C[C@@]2(O1)C3(C)C |  |  |  | > 80 |  |  |  |  | > 20 |  |  |  |  |  |  |
| CC1(C)C2CC[C@]3(C)OB(CC[C@H](NC(=O)OCc4ccccc4)C(=O)O)O[C@]13C2 | > 64 | > 64 | > 64 | > 80 | > 64 | > 64 | > 64 | > 100 |  |  |  |  |  |  |  |
| COC(=O)[C@@H](N)CCB1O[C@@]2(C)CCC3C[C@@]2(O1)C3(C)C | > 64 | > 64 | 4 (≈ 13.6 µM) | 1.5 | 64 (≈ 217 µM) | > 64 | 8 (≈ 27.1 µM) | > 100 | 0.07 | > 64 | > 64 | > 64 | > 64 | > 64 | 2 (≈ 6.78 µM) |
| CNC(=O)CNC(=O)[C@@H](N)CCB1O[C@@]2(C)CCC3C[C@@]2(O1)C3(C)C |  |  | 16 (≈ 45.6 µM) | 40 | 16 (≈ 45.6 µM) | > 64 | 8 (≈ 22.8 µM) |  | 20 | > 64 | > 64 | > 64 | > 64 | > 64 | 16 (≈ 45.6 µM) |
| CC1(C)C2CC[C@]3(C)OB(CC[C@H](N)C(=O)NS(=O)(=O)c4ccc(N)cc4)O[C@]13C2 |  |  |  | > 80 |  |  |  |  | 10 |  |  |  |  |  |  |
| CC1(C)C2CC[C@]3(C)OB(CC[C@H](N)C(=O)NS(=O)(=O)C(F)(F)F)O[C@]13C2 |  |  |  | 55 |  |  |  |  | 4.7 |  |  |  |  |  |  |
| CC1(C)C2CC[C@]3(C)OB(CC[C@H](N)C(=O)NS(=O)(=O)c4ccccc4)O[C@]13C2 |  |  |  | 40 |  |  |  |  | 20 |  |  |  |  |  |  |
| CC1(C)C2CC[C@]3(C)OB(CCC[C@H](NC(=O)OCc4ccccc4)C(=O)O)O[C@]13C2 |  |  |  | > 80 |  |  |  |  | > 20 |  |  |  |  |  |  |
| CNC(=O)[C@@H](N)CCB1O[C@@]2(C)CCC3C[C@@]2(O1)C3(C)C | 64 (≈ 218 µM) | 64 (≈ 218 µM) | > 64 | > 80 | > 64 | > 64 | 32 (≈ 109 µM) | > 100 | 35 |  |  |  |  |  | 32 (≈ 109 µM) |
| CC(=O)N[C@@H](CCB1O[C@@]2(C)CCC3C[C@@]2(O1)C3(C)C)C(=O)O |  |  |  | > 80 |  |  |  |  | > 20 |  |  |  |  |  |  |
